Test results as given in ChEMBL document CHEMBL1133678, “Synthesis of new indeno[1,2-c]isoquinolines: cytotoxic non-camptothecin topoisomerase I inhibitors” (2000).

How the values were obtained:
Format in all cases: functional
[1] = system: Panel (Carcinoma cell lines); assay: Mean graph midpoint for growth inhibition of all human cancer cell lines; design: unit: µM
In short: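 Mean graph midpoint across all cell lines successfully tested in the roughly 55-line human cancer panel. Each line's GI50 is the 50% growth-inhibition concentration, tested over 10^-4 to 10^-8 M. Out-of-range values were set to 10^-8 M or 10^-4 M before averaging.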

SN12C = assay: Antiproliferative activity was determined for 50% growth inhibition against human renal SN12C cell line
In short: (§1)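 Human cancer cell lines from the roughly 55-line panel. GI50 is the concentration giving 50% growth inhibition. The test range was 10^-4 to 10^-8 M. Values outside the range were set to the minimum (10^-8 M) or the maximum (10^-4 M).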

UACC-62 = assay: Antiproliferative activity was determined for 50% growth inhibition against human melanoma UACC-62 cell line; in short: as §1
OVCAR-3 = assay: Antiproliferative activity was determined for 50% growth inhibition against human ovarian OVCAR-3 cell line; in short: as §1
DU-145 = assay: Antiproliferative activity was determined for 50% growth inhibition against human Prostate DU-145 cell line; in short: as §1
HCT-116 = assay: Antiproliferative activity was determined for 50% growth inhibition against human colon HCT116 cell line; in short: as §1
HOP-62 = assay: Antiproliferative activity was determined for 50% growth inhibition against human lung HOP-62 cell line; in short: as §1
SF-539 = assay: Antiproliferative activity was determined for 50% growth inhibition against human CNS SF-539 cell line; in short: as §1
MDA-MB-435 = assay: Antiproliferative activity was determined for 50% growth inhibition against human breast MDA-MB-435 cell line; in short: as §1

## COc1cc2c3c(n(CCCBr)c(=O)c2cc1OC)-c1cc2c(cc1C3=O)OCO2
[1]
  MGM: 13.7
SN12C; Homo sapiens, SN12C
  GI50: 5830 nM
UACC-62; Homo sapiens, UACC-62
  GI50: 5020 nM
OVCAR-3; Homo sapiens, OVCAR-3
  GI50: 62100 nM
DU-145; Homo sapiens, DU-145
  GI50: 3200 nM
HCT-116; Homo sapiens, HCT-116
  GI50: 12000 nM
HOP-62; Homo sapiens, HOP-62
  GI50: 6220 nM
SF-539; Homo sapiens, SF-539
  GI50: 4330 nM
MDA-MB-435; Homo sapiens, MDA-MB-435
  GI50: 16600 nM

## COc1cc2c3c(n(CCCNCCO)c(=O)c2cc1OC)-c1ccc2ccccc2c1C3=O
[1]
  MGM: 0.19
SN12C; Homo sapiens, SN12C
  GI50: 150 nM
UACC-62; Homo sapiens, UACC-62
  GI50: 160 nM
OVCAR-3; Homo sapiens, OVCAR-3
  GI50: 270 nM
DU-145; Homo sapiens, DU-145
  GI50: 280 nM
HCT-116; Homo sapiens, HCT-116
  GI50: 180 nM
HOP-62; Homo sapiens, HOP-62
  GI50: 170 nM
SF-539; Homo sapiens, SF-539
  GI50: 220 nM
MDA-MB-435; Homo sapiens, MDA-MB-435
  GI50: 420 nM

## COc1cc2c(cc1OC)-c1c(c3ccccc3c(=O)n1CCCCl)C2=O
[1]
  MGM: 76.1
SN12C; Homo sapiens, SN12C
  GI50: > 100000 nM
UACC-62; Homo sapiens, UACC-62
  GI50: > 100000 nM
OVCAR-3; Homo sapiens, OVCAR-3
  GI50: > 100000 nM
DU-145; Homo sapiens, DU-145
  GI50: > 100000 nM
HCT-116; Homo sapiens, HCT-116
  GI50: > 100000 nM
HOP-62; Homo sapiens, HOP-62
  GI50: > 100000 nM
SF-539; Homo sapiens, SF-539
  GI50: > 100000 nM
MDA-MB-435; Homo sapiens, MDA-MB-435
  GI50: > 100000 nM

## COc1cc2c(cc1OC)-c1c(c3ccccc3c(=O)n1CCCN)C2=O.Cl
[1]
  MGM: 0.62
SN12C; Homo sapiens, SN12C
  GI50: 430 nM
UACC-62; Homo sapiens, UACC-62
  GI50: 1270 nM
OVCAR-3; Homo sapiens, OVCAR-3
  GI50: 850 nM
DU-145; Homo sapiens, DU-145
  GI50: 890 nM
HCT-116; Homo sapiens, HCT-116
  GI50: 350 nM
HOP-62; Homo sapiens, HOP-62
  GI50: 190 nM
SF-539; Homo sapiens, SF-539
  GI50: 2930 nM
MDA-MB-435; Homo sapiens, MDA-MB-435
  GI50: 1050 nM

## COc1cc2c(cc1OC)-c1c(c3ccccc3c(=O)n1CCCNCCO)C2=O.Cl
[1]
  MGM: 0.95
SN12C; Homo sapiens, SN12C
  GI50: 2070 nM
UACC-62; Homo sapiens, UACC-62
  GI50: 630 nM
OVCAR-3; Homo sapiens, OVCAR-3
  GI50: 3640 nM
DU-145; Homo sapiens, DU-145
  GI50: 440 nM
HCT-116; Homo sapiens, HCT-116
  GI50: 340 nM
HOP-62; Homo sapiens, HOP-62
  GI50: 620 nM
SF-539; Homo sapiens, SF-539
  GI50: 450 nM
MDA-MB-435; Homo sapiens, MDA-MB-435
  GI50: 970 nM

## COc1cc2c3c(n(CCCN)c(=O)c2cc1OC)-c1cc2c(cc1C3=O)OCO2.Cl
[1]
  MGM: 0.16
SN12C; Homo sapiens, SN12C
  GI50: 310 nM
UACC-62; Homo sapiens, UACC-62
  GI50: 250 nM
OVCAR-3; Homo sapiens, OVCAR-3
  GI50: 310 nM
DU-145; Homo sapiens, DU-145
  GI50: 40 nM
HCT-116; Homo sapiens, HCT-116
  GI50: 130 nM
HOP-62; Homo sapiens, HOP-62
  GI50: 60 nM
SF-539; Homo sapiens, SF-539
  GI50: 260 nM
MDA-MB-435; Homo sapiens, MDA-MB-435
  GI50: 1210 nM

## CCn1c2c(c3cc(OC)c(OC)cc3c1=O)Cc1cc3c(cc1-2)OCO3
[1]
  MGM: 85.1
SN12C; Homo sapiens, SN12C
  GI50: > 100000 nM
UACC-62; Homo sapiens, UACC-62
  GI50: > 100000 nM
OVCAR-3; Homo sapiens, OVCAR-3
  GI50: > 100000 nM
DU-145; Homo sapiens, DU-145
  GI50: > 100000 nM
HCT-116; Homo sapiens, HCT-116
  GI50: > 100000 nM
HOP-62; Homo sapiens, HOP-62
  GI50: > 100000 nM
SF-539; Homo sapiens, SF-539
  GI50: > 100000 nM
MDA-MB-435; Homo sapiens, MDA-MB-435
  GI50: > 100000 nM

## COc1cc2c3c(n(CCCN=[N+]=[N-])c(=O)c2cc1OC)-c1cc2c(cc1C3=O)OCO2
[1]
  MGM: 11.8
SN12C; Homo sapiens, SN12C
  GI50: 4530 nM
OVCAR-3; Homo sapiens, OVCAR-3
  GI50: 76200 nM
DU-145; Homo sapiens, DU-145
  GI50: 3190 nM
HCT-116; Homo sapiens, HCT-116
  GI50: 7400 nM
HOP-62; Homo sapiens, HOP-62
  GI50: 3580 nM
SF-539; Homo sapiens, SF-539
  GI50: 3000 nM
MDA-MB-435; Homo sapiens, MDA-MB-435
  GI50: > 100000 nM

## O=C1c2ccccc2-c2c1c1ccccc1c(=O)n2CCCBr
[1]
  MGM: 13.3
SN12C; Homo sapiens, SN12C
  GI50: 7000 nM
UACC-62; Homo sapiens, UACC-62
  GI50: 10100 nM
OVCAR-3; Homo sapiens, OVCAR-3
  GI50: 23500 nM
DU-145; Homo sapiens, DU-145
  GI50: 13000 nM
HCT-116; Homo sapiens, HCT-116
  GI50: 4470 nM
HOP-62; Homo sapiens, HOP-62
  GI50: 4590 nM
SF-539; Homo sapiens, SF-539
  GI50: 4610 nM
MDA-MB-435; Homo sapiens, MDA-MB-435
  GI50: 21500 nM

## O=C1c2ccccc2-c2c1c1ccccc1c(=O)n2CCO
[1]
  MGM: 14.5
SN12C; Homo sapiens, SN12C
  GI50: 16400 nM
UACC-62; Homo sapiens, UACC-62
  GI50: 18200 nM
OVCAR-3; Homo sapiens, OVCAR-3
  GI50: 74200 nM
DU-145; Homo sapiens, DU-145
  GI50: 16400 nM
HCT-116; Homo sapiens, HCT-116
  GI50: 4950 nM
HOP-62; Homo sapiens, HOP-62
  GI50: 5620 nM
SF-539; Homo sapiens, SF-539
  GI50: 12200 nM
MDA-MB-435; Homo sapiens, MDA-MB-435
  GI50: 76700 nM

## COc1cc2c(cc1OC)-c1c(c3cc(OC)c(OC)cc3c(=O)n1CCCNCCCO)C2=O.Cl
[1]
  MGM: 1.14
SN12C
  GI50: 230 nM
UACC-62
  GI50: 1870 nM
OVCAR-3
  GI50: 3800 nM
DU-145
  GI50: 230 nM
HCT-116
  GI50: 710 nM
HOP-62
  GI50: 320 nM
SF-539
  GI50: 420 nM
MDA-MB-435
  GI50: 2420 nM

## CCCCn1c2c(c3cc(OC)c(OC)cc3c1=O)Cc1cc3c(cc1-2)OCO3
[1]
  MGM: 21.3
SN12C; Homo sapiens, SN12C
  GI50: 21700 nM
UACC-62; Homo sapiens, UACC-62
  GI50: 6510 nM
OVCAR-3; Homo sapiens, OVCAR-3
  GI50: 91900 nM
DU-145; Homo sapiens, DU-145
  GI50: 5370 nM
HCT-116; Homo sapiens, HCT-116
  GI50: 13200 nM
HOP-62; Homo sapiens, HOP-62
  GI50: 12000 nM
SF-539; Homo sapiens, SF-539
  GI50: 3400 nM
MDA-MB-435; Homo sapiens, MDA-MB-435
  GI50: 92400 nM

## COc1cc2c(cc1OC)-c1c(c3cc(OC)c(OC)cc3c(=O)n1CCCNCCO)C2=O.Cl
[1]
  MGM: 0.68
SN12C
  GI50: 110 nM
UACC-62
  GI50: 730 nM
OVCAR-3
  GI50: 2280 nM
DU-145
  GI50: 70 nM
HCT-116
  GI50: 390 nM
HOP-62
  GI50: 150 nM
SF-539
  GI50: 160 nM
MDA-MB-435
  GI50: 1430 nM

## COc1cc2c3c(n(CCCNCCO)c(=O)c2cc1OC)-c1cc2c(cc1C3=O)OCO2 [LMP-744]
[1]
  MGM: 0.21
OVCAR-3
  GI50: 1500 nM
DU-145; Homo sapiens, DU-145
  GI50: 20 nM
SF-539
  GI50: 90 nM
MDA-MB-435
  GI50: 680 nM

## COc1cc2c3c(n(CCCNCCCO)c(=O)c2cc1OC)-c1cc2c(cc1C3=O)OCO2
[1]
  MGM: 0.2
SN12C; Homo sapiens, SN12C
  GI50: 10 nM
UACC-62; Homo sapiens, UACC-62
  GI50: 10 nM
OVCAR-3; Homo sapiens, OVCAR-3
  GI50: 1190 nM
DU-145; Homo sapiens, DU-145
  GI50: 10 nM
HCT-116; Homo sapiens, HCT-116
  GI50: 40 nM
HOP-62; Homo sapiens, HOP-62
  GI50: 30 nM
SF-539; Homo sapiens, SF-539
  GI50: 10 nM
MDA-MB-435; Homo sapiens, MDA-MB-435
  GI50: 470 nM
